Data from ChEMBL document CHEMBL1687894, “Design, synthesis and evaluation of 3-methylene-substituted indolinones as antimalarials” (Eur J Med Chem, 2011).

Assays:
[1] = biological target: T1, Falcipain 2 (Plasmodium falciparum, UniProt Q9N6S8); assay: Inhibition of Plasmodium falciparum falcipain 2 incubated with compound for 10 mins before addition of 25 uM Z-Leu-Arg-AMC substrate by fluorescence spectrophotometry
T1 sequence (Q9N6S8 whole entry): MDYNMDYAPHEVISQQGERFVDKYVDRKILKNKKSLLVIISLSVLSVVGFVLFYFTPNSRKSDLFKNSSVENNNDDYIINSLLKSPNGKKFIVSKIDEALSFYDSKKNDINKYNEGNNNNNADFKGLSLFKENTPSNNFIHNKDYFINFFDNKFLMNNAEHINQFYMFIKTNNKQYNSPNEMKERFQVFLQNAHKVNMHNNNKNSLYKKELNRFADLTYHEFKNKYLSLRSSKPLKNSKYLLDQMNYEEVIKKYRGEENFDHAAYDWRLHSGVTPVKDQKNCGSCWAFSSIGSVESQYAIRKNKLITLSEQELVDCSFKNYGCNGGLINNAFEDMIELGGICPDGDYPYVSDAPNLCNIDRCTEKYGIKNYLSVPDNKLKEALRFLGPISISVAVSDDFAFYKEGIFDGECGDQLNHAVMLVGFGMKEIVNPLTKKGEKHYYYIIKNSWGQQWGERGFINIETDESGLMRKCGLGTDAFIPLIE
In short: (§1)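 Run at 25 °C in 100 mM sodium acetate pH 6.0 with 5 mM DTT and 0.75% DMSO. Enzyme was preincubated 10 min with compound diluted from DMSO, then Z-Leu-Arg-AMC was added and fluorescence was read immediately. Eight inhibitor concentrations were made by fivefold serial dilution. IC50 was fitted to percent inhibition versus a no-inhibitor control against log concentration.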

[2] = system: Plasmodium falciparum; assay: Antiplasmodial activity against chloroquine-resistant Plasmodium falciparum W2 infected in human red blood cells assessed as inhibition of ring-stage parasite growth after 48 hrs by flow cytometry; format: functional, organism-based; settings: W2, 48 h
[3] = biological target: T2, Cysteine protease falcipain-3 (Plasmodium falciparum, UniProt Q9NAW4); assay: Inhibition of Plasmodium falciparum falcipain 3 incubated with compound for 10 mins before addition of 25 uM Z-Leu-Arg-AMC substrate by fluorescence spectrophotometry; in short: as §1
T2 sequence (Q9NAW4 whole entry): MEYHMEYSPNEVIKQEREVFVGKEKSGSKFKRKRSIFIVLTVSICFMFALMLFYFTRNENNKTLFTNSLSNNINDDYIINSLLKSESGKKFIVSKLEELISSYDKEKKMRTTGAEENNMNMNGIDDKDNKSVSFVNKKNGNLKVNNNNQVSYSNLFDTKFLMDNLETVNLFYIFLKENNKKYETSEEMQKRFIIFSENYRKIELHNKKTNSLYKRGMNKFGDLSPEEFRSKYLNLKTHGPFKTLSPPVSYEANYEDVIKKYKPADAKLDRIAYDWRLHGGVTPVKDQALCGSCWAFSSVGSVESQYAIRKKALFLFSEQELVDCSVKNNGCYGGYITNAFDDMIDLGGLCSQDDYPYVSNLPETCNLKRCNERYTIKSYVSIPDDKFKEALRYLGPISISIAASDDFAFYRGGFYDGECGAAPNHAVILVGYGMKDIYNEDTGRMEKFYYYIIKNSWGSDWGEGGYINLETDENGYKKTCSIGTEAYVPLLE

| Compound | IC50 [1] | IC50 [2] | IC50 [3] |
| --- | --- | --- | --- |
| CC(C)CCNC(=O)[C@H](CCc1ccccc1)NC=C1C(=O)Nc2ccccc21 | 49.9 µM | 18.6 µM | > 50 µM |
| O=C1Nc2c(Cl)cccc2C1=CNCCCNc1ccnc2cc(Cl)ccc12 | > 50 µM | 0.17 µM | – |
| CC(C)CCNC(=O)[C@H](CC(C)C)NC=C1C(=O)Nc2c(Cl)cccc21 | 42.1 µM | 15.7 µM | > 50 µM |
| CC(C)CCNC(=O)[C@H](CC(C)C)NC=C1C(=O)N(C)c2ccccc21 | > 50 µM | 23.5 µM | > 50 µM |
| CC(C)CCNC(=O)CNC=C1C(=O)Nc2ccccc21 | > 50 µM | 26.7 µM | > 50 µM |
| O=C1Nc2ccc(Cl)cc2C1=CNCCCNc1ccnc2cc(Cl)ccc12 | > 50 µM | 0.2 µM | – |
| CC(C)CCNC(=O)[C@H](Cc1ccccc1)NC=C1C(=O)Nc2ccc(Cl)cc21 | 43.3 µM | > 50 µM | > 50 µM |
| O=C1Nc2c(Cl)cccc2C1=CNCCNc1ccnc2cc(Cl)ccc12 | – | 0.14 µM | – |
| CC(C)CCNC(=O)[C@H](CC(C)C)NC=C1C(=O)Nc2cc(Cl)ccc21 | 48.5 µM | 15.9 µM | > 50 µM |
| CN(C)C=C1C(=O)N(C)c2ccccc21 | > 50 µM | > 50 µM | – |
| CC(C)CCNC(=O)[C@H](CC(C)C)NC=C1C(=O)Nc2ccccc21 | > 50 µM | 30.7 µM | > 50 µM |
| CN(C)C=C1C(=O)Nc2c(Cl)cccc21 | > 50 µM | > 50 µM | – |
| O=C1Nc2ccccc2C1=CNc1ccccc1 | > 50 µM | > 10 µM | – |
| CN1C(=O)C(=CNCCCNc2ccnc3cc(Cl)ccc23)c2ccccc21 | > 50 µM | 0.29 µM | – |
| CC(C)CCNC(=O)[C@H](CC(C)C)NC=C1C(=O)Nc2ccc(Cl)cc21 | 44.1 µM | 18.7 µM | > 50 µM |
| CCOC(=O)[C@H](Cc1ccccc1)NC=C1C(=O)Nc2ccccc21 | > 50 µM | > 10 µM | – |
| CC(C)CCNC(=O)[C@H](CCc1ccccc1)NC=C1C(=O)Nc2c(Cl)cccc21 | 44 µM | 13.4 µM | > 50 µM |
| O=C1Nc2cc(Cl)ccc2C1=CNCCCNc1ccnc2cc(Cl)ccc12 | > 50 µM | 0.18 µM | – |
| CCOC(=O)CNC=C1C(=O)Nc2ccccc21 | > 50 µM | 10.8 µM | – |
| CN(C)C=C1C(=O)Nc2ccccc21 | > 50 µM | > 50 µM | – |
| O=C1Nc2ccccc2C1=CNCCCNc1ccnc2cc(Cl)ccc12 | > 50 µM | 0.42 µM | – |
| CN(C)C=C1C(=O)Nc2ccc(Cl)cc21 | > 50 µM | > 50 µM | – |
| CN(C)C=C1C(=O)Nc2cc(Cl)ccc21 | > 50 µM | > 50 µM | – |
| O=C1Nc2ccccc2C1=CSCc1ccccc1 | > 50 µM | > 10 µM | – |
| CC(C)C[C@H](NC(=O)[C@H]1O[C@@H]1C(=O)O)C(=O)NCCCCN=C(N)N [E-64] | 0.112 µM | – | 0.481 µM |
